In ChEMBL document CHEMBL1221409, “Antioxidant and anti-inflammatory phenylpropanoid derivatives from Calamus quiquesetinervius” (J Nat Prod, 2010):

Columns and labels:
[1] = tested on: Radical scavenging activity; test: Antioxidant activity assessed as DPPH radical scavenging activity after 30 mins by ELISA reader; format: functional
Procedure, shortened: (§1)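 Radical scavenging was tested with Trolox and quercetin as positive controls. Values are from three replicates, reported as means ± SD and expressed as IC50.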

[2] = Antioxidant activity assessed as hydroxyl radical scavenging activity by chemiluminescence analysis; format: functional; procedure, shortened: as §1
[3] = Antioxidant activity assessed as superoxide radical scavenging activity by chemiluminescence analysis; format: functional
Procedure, shortened: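 Superoxide (·O2−) scavenging was tested with Trolox and quercetin as positive controls. Values are from three replicates, reported as means ± SD.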

RAW264.7 = test: Antiinflammatory activity against LPS-stimulated mouse RAW264.7 cells assessed as inhibition of NO production after 24 hrs; format: functional, cell-based; details: RAW264.7, 24 h
Procedure, shortened: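 RAW 264.7 macrophages were stimulated with LPS in the presence of the test agent for 24 h. Inhibition of NO production was expressed as IC50, with quercetin as the reference.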

[4] = Cytotoxicity against mouse RAW264.7 cells assessed as cell viability upto 100 uM by MTS assay; format: cell-based; details: read-out: Activity
Procedure, shortened: (§2)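 RAW 264.7 cells were incubated 24 h with the agent at various concentrations up to 100 µM, with or without LPS in the medium. Cell viability was read by MTS assay.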

[5] = Cytotoxicity against LPS-stimulated mouse RAW264.7 cells assessed as cell viability upto 100 uM by MTS assay; format: cell-based; details: LPS-stimulated RAW264.7 cells, read-out: Activity; procedure, shortened: as §2

Q: For `COc1cc(/C=C/C(=O)OC[C@H]2O[C@@](CO)(O[C@H]3O[C@H](CO)[C@@H](OC(=O)/C=C/c4ccc(O)cc4)[C@H](O)[C@H]3OC(C)=O)[C@@H](OC(=O)/C=C/c3ccc(O)c(OC)c3)[C@@H]2O)ccc1O`, which IC50 [1] is on record?
A: 68.4 µM

Q: What about the IC50 [2] of the same compound?
A: 5.5 µM

Q: What about the IC50 [3] of the same compound?
A: > 200 µM

Q: And the IC50 (RAW264.7)?
A: 9.2 µM

Q: What about the viability [4] of the same compound?
A: > 90%

Q: What about the viability [5] of the same compound?
A: > 90%

Q: What does the source list for `COc1cc(C2Oc3c(OC)cc(/C=C/C=O)cc3C2COC(=O)c2ccc(O)cc2)ccc1O` (configuration not stated)?
A: IC50 [1]: > 100 µM; IC50 [2]: 19.1 µM; IC50 [3]: > 200 µM; IC50 (RAW264.7): 69 µM; viability [4]: > 90%; viability [5]: > 90%

Q: What does the source list for `Cc1c(C)c2c(c(C)c1O)CCC(C)(C(=O)O)O2` (configuration not stated) [TROLOX]?
A: IC50 [1]: 32.9 µM; IC50 [2]: 4.31 µM; IC50 [3]: 25.3 µM

Q: Which results are given for `COc1cc(/C=C/C(=O)OC[C@H]2O[C@@](CO)(O[C@H]3O[C@H](CO)[C@@H](OC(=O)/C=C/c4ccc(O)c(OC)c4)[C@H](O)[C@H]3OC(C)=O)[C@@H](OC(=O)/C=C/c3ccc(O)c(OC)c3)[C@@H]2O)ccc1O`?
A: IC50 [1]: 69.1 µM; IC50 [2]: 3.6 µM; IC50 [3]: 184 µM; IC50 (RAW264.7): 42.1 µM; viability [4]: > 90%; viability [5]: > 90%

Q: For `CCO[C@H](c1ccc(O)c(OC)c1)[C@H](COC(=O)c1ccc(O)cc1)Oc1ccc(/C=C/COC(=O)c2ccc(O)cc2)cc1OC` (relative stereo) [QUIQUESETINERVIUSIN C], which IC50 [1] is on record?
A: > 100 µM

Q: And the IC50 [2]?
A: 16.6 µM

Q: And the IC50 [3]?
A: > 200 µM

Q: What about the IC50 (RAW264.7) of the same compound?
A: 95.7 µM

Q: And the viability [4]?
A: > 90%

Q: And the viability [5]?
A: > 90%

Q: Which IC50 [1] does the source give for `COc1cc(/C=C/C(=O)OC[C@H]2O[C@@](CO)(O[C@H]3O[C@H](COC(C)=O)[C@@H](OC(=O)/C=C/c4ccc(O)cc4)[C@H](O)[C@H]3O)[C@@H](OC(=O)/C=C/c3ccc(O)c(OC)c3)[C@@H]2O)ccc1O` here?
A: 64.4 µM

Q: And the IC50 [2]?
A: 8.4 µM

Q: And the IC50 [3]?
A: > 200 µM

Q: And the IC50 (RAW264.7)?
A: 9.5 µM

Q: What about the viability [4] of the same compound?
A: > 90%

Q: What about the viability [5] of the same compound?
A: > 90%

Q: With `O=c1c(O)c(-c2ccc(O)c(O)c2)oc2cc(O)cc(O)c12` [QUERCETIN] as the compound, how does the IC50 (RAW264.7) read?
A: 34.5 µM

Q: What does the source list for `COc1cc(/C=C/C(=O)OC[C@H]2O[C@@](CO)(O[C@H]3O[C@H](CO)[C@@H](OC(=O)/C=C/c4ccc(O)c(OC)c4)[C@H](O)[C@H]3O)[C@@H](OC(=O)/C=C/c3ccc(O)c(OC)c3)[C@@H]2O)ccc1O`?
A: IC50 [1]: 62.5 µM; IC50 [2]: 6.8 µM; IC50 [3]: > 200 µM; IC50 (RAW264.7): 78.1 µM; viability [4]: > 90%; viability [5]: > 90%

Q: Which results are given for `COc1cc([C@H]2Oc3c(OC)cc(/C=C/COC(=O)c4ccc(O)cc4)cc3[C@@H]2COC(=O)c2ccc(O)cc2)cc(OC)c1O` [QUIQUESETINERVIUSIN B]?
A: IC50 [2]: 25.7 µM; IC50 [3]: > 200 µM; IC50 (RAW264.7): 223 µM; viability [4]: > 90%; viability [5]: > 90%

Q: With `COc1cc([C@H](O)[C@H](CO)Oc2c(OC)cc(-c3cc(=O)c4c(O)cc(O)cc4o3)cc2OC)ccc1O` [SALCOLIN B] as the compound, how does the IC50 [1] read?
A: > 100 µM

Q: What about the IC50 [2] of the same compound?
A: 13.3 µM

Q: What about the IC50 [3] of the same compound?
A: > 200 µM

Q: What about the IC50 (RAW264.7) of the same compound?
A: 29.5 µM

Q: What about the viability [4] of the same compound?
A: > 90%

Q: And the viability [5]?
A: > 90%

Q: Which IC50 [1] does the source give for `COc1cc(/C=C/C(=O)OC[C@H]2O[C@@](CO)(O[C@H]3O[C@H](COC(C)=O)[C@@H](OC(=O)/C=C/c4ccc(O)c(OC)c4)[C@H](O)[C@H]3O)[C@@H](OC(=O)/C=C/c3ccc(O)c(OC)c3)[C@@H]2O)ccc1O` here?
A: 99.6 µM

Q: And the IC50 [2]?
A: 7.4 µM

Q: And the IC50 [3]?
A: > 200 µM

Q: And the IC50 (RAW264.7)?
A: 60.3 µM

Q: What about the viability [4] of the same compound?
A: > 90%

Q: What about the viability [5] of the same compound?
A: > 90%

Q: For `COc1cc([C@H]2Oc3c(OC)cc(/C=C/COC(=O)c4ccc(O)cc4)cc3[C@@H]2COC(=O)c2ccc(O)cc2)ccc1O` [QUIQUESETINERVIUSIN A], which IC50 [2] is on record?
A: 23.7 µM

Q: What about the IC50 [3] of the same compound?
A: > 200 µM

Q: And the IC50 (RAW264.7)?
A: 23.4 µM

Q: What about the viability [4] of the same compound?
A: > 90%

Q: And the viability [5]?
A: > 90%
